This is an account of results in ChEMBL document CHEMBL1154422, “First characterization of heterogeneous resistance to imipenem in invasive nontypeable Haemophilus influenzae isolates” (2007).

≈ marks a conversion by molar mass, not a printed value. Calls of active or inactive are those of the source. No cut-off for these calls is given here.

Assay [1] relates to Haemophilus influenzae. The assay is described as follows: Antimicrobial activity against imipenem-susceptible invasive nontypeable Haemophilus influenzae isolate 187 by Etest. Format: functional. The procedure, abridged: (§1)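 Imipenem MIC read by Etest on Haemophilus test medium (HTM) agar following CLSI guidelines; inoculum about 3 × 10^8 to 4 × 10^8 CFU/ml. H. influenzae ATCC 49247 and ATCC 10211 served as quality controls. Interpretation used CLSI breakpoints. Strains were maintained on Vitox-supplemented chocolate agar at 37°C with 5% CO2.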

The subject of assay [2] is Haemophilus influenzae. Nature of the assay: Antimicrobial activity against imipenem-resistant invasive nontypeable Haemophilus influenzae isolate 183 by Etest. It counts as functional. In a few lines:
as §1

In assay [3] the test system is Haemophilus influenzae. The assay is described as follows: Antimicrobial activity against imipenem-susceptible invasive nontypeable Haemophilus influenzae isolate 251 by Etest. It counts as functional. The procedure, abridged: (§2)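 Etest MIC on Haemophilus test medium (HTM) agar plates following CLSI guidelines, with a high inoculum (3 × 10^8 to 4 × 10^8 CFU/ml). Strains were maintained on Vitox-supplemented chocolate agar at 37°C with 5% CO2. H. influenzae ATCC 49247 and ATCC 10211 served as quality controls. Interpretation used CLSI breakpoints.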

Assay [4] relates to Haemophilus influenzae. Nature of the assay: Antimicrobial activity against imipenem-resistant invasive nontypeable Haemophilus influenzae isolate 184 by Etest. Format: functional. In a few lines:
as §1

Assay [5] deals with Haemophilus influenzae. Nature of the assay: Antimicrobial activity against Haemophilus influenzae Rd transformed with ftsI gene from imipenem-resistant invasive nontypeable Haemophilus influenzae isolate 183 by Etest. It counts as functional. In a few lines: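 Recipient strain Rd (ATCC 51907) was electroporated with the PCR-amplified full-length ftsI gene plus flanking DNA from strain 183, then selected on HTM agar with 4 μg/ml imipenem. Imipenem MIC was then read by Etest on HTM agar per CLSI, in triplicate on separate days, and reported as a range.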

Assay [6] has as its system Haemophilus influenzae. The assay is described as follows: Antimicrobial activity against imipenem-susceptible invasive nontypeable Haemophilus influenzae isolate 244 by Etest. Format: functional. In a few lines:
as §1

Assay [7] deals with Haemophilus influenzae. The assay is described as follows: Antimicrobial activity against imipenem-susceptible invasive nontypeable Haemophilus influenzae isolate 248 by Etest. It counts as functional. The procedure, abridged: as §1
For assay [8], the system named is Haemophilus influenzae. Nature of the assay: Antimicrobial activity against imipenem-susceptible Haemophilus influenzae Rd by Etest. It counts as functional. In a few lines: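 Etest MIC on HTM agar per CLSI, inoculum 3 × 10^8 to 4 × 10^8 CFU/ml, with strains grown on Vitox-supplemented chocolate agar at 37°C with 5% CO2. Imipenem and ampicillin MICs were tested in triplicate on separate days and reported as the range. ATCC 49247 and ATCC 10211 were the quality controls.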

The test system of assay [9] is Haemophilus influenzae. Nature of the assay: Antimicrobial activity against imipenem-resistant invasive nontypeable Haemophilus influenzae isolate 183 by Etest in presence of 0.390 uM efflux pump inhibitor carbonyl cyanide m-chlorophenyl-hydrazone. It counts as functional, organism-based. The procedure, abridged:
(§3)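 CCCP was made up as a 100 mM DMSO stock and added to HTM agar at final 3.12, 1.56, 0.781 or 0.390 μM. Imipenem Etest was run on these plates per CLSI on HTM agar.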

Assay [10] relates to Haemophilus influenzae. Nature of the assay: Antimicrobial activity against imipenem-resistant invasive nontypeable Haemophilus influenzae isolate 183 at 1.56 uM by Etest. It counts as functional, organism-based. In a few lines: as §3
The subject of assay [11] is Haemophilus influenzae. The assay is described as follows: Antimicrobial activity against imipenem-resistant invasive nontypeable Haemophilus influenzae isolate 183 by standard broth dilution method. It counts as functional. In a few lines:
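Imipenem MIC by CLSI standard broth dilution method; inoculum 5 × 10^5 CFU/ml.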
In general terms: Broth dilution looks for growth in wells or tubes with falling amounts of substance.

Assay [12] concerns Haemophilus influenzae. Nature of the assay: Antimicrobial activity against imipenem-resistant invasive nontypeable Haemophilus influenzae isolate 184 by standard broth dilution method. Format: functional. In a few lines:
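Broth dilution MIC per CLSI standard procedure. Inoculum 5 × 10^5 CFU/ml, lower than the Etest inoculum. Strain first grown on Vitox-supplemented chocolate agar at 37°C with 5% CO2. Beta-lactamase checked by nitrocefin stick test.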

For assay [13], the system named is Haemophilus influenzae. The assay is described as follows: Antimicrobial activity against imipenem-resistant invasive nontypeable Haemophilus influenzae isolate 184 at 1.56 uM by Etest. Format: functional, organism-based. The procedure, abridged:
as §3

Assay [14] deals with Haemophilus influenzae. Nature of the assay: Antimicrobial activity against imipenem-resistant invasive nontypeable Haemophilus influenzae isolate 184 by Etest in presence of 0.781 uM efflux pump inhibitor carbonyl cyanide m-chlorophenyl-hydrazone. It counts as functional, organism-based. In a few lines: as §3
For assay [15], the system named is Haemophilus influenzae. The assay is described as follows: Antimicrobial activity against imipenem-resistant invasive nontypeable Haemophilus influenzae isolate 184 by Etest in presence of 0.390 uM efflux pump inhibitor carbonyl cyanide m-chlorophenyl-hydrazone. It counts as functional, organism-based. The procedure, abridged: as §3
Assay [16] concerns Haemophilus influenzae. Nature of the assay: Antimicrobial activity against Haemophilus influenzae ATCC 10211 by Etest. It counts as functional. The procedure, abridged:
as §2

Assay [17] concerns Haemophilus influenzae. The assay is described as follows: Antimicrobial activity against imipenem-resistant invasive nontypeable Haemophilus influenzae isolate 183 by Etest in presence of 0.781 uM efflux pump inhibitor carbonyl cyanide m-chlorophenyl-hydrazone. It counts as functional, organism-based. In a few lines:
as §3

For `CC1(C)S[C@@H]2[C@H](NC(=O)[C@H](N)c3ccccc3)C(=O)N2[C@H]1C(=O)O` [AMPICILLIN], the MIC with Haemophilus influenzae [1] is 0.19 µg/mL (≈ 0.544 µM); against Haemophilus influenzae [2] it was 0.75 µg/mL (≈ 2.15 µM); in the assay with Haemophilus influenzae [3] it was 0.125 µg/mL (≈ 0.358 µM); in the assay on Haemophilus influenzae [4], 0.5 µg/mL (≈ 1.43 µM); with Haemophilus influenzae [5] it was 0.38 µg/mL (≈ 1.09 µM); in the assay with Haemophilus influenzae [6] it was 0.25 µg/mL (≈ 0.715 µM). The MIC in the assay with Haemophilus influenzae [7] worked out at 0.125 µg/mL (≈ 0.358 µM); against Haemophilus influenzae [8] it was 0.064 µg/mL (≈ 0.183 µM).
With `CO/N=C(\C(=O)N[C@@H]1C(=O)N2C(C(=O)O)=C(COC(C)=O)CS[C@H]12)c1csc(N)n1` [CEFOTAXIME], the MIC in the assay on Haemophilus influenzae [1] worked out at 0.047 µg/mL (≈ 0.103 µM); in the assay with Haemophilus influenzae [2], 0.047 µg/mL (≈ 0.103 µM); against Haemophilus influenzae [3], 0.016 µg/mL (≈ 0.0351 µM); in the assay on Haemophilus influenzae [4] it was 0.125 µg/mL (≈ 0.274 µM); in the assay with Haemophilus influenzae [6] it was 0.016 µg/mL (≈ 0.0351 µM); against Haemophilus influenzae [7], 0.016 µg/mL (≈ 0.0351 µM). For the same compound, the MIC in the assay with Haemophilus influenzae [8] came out at 0.5 µg/mL (≈ 1.1 µM).
As for `CO/N=C(\C(=O)N[C@@H]1C(=O)N2C(C(=O)O)=C(CSc3nc(=O)c(O)nn3C)CS[C@H]12)c1csc(N)n1` [CEFTRIAXONE], the MIC in the assay on Haemophilus influenzae [2] is 0.032 µg/mL (≈ 0.0577 µM); in the assay with Haemophilus influenzae [5] it was under 0.016 µg/mL; against Haemophilus influenzae [8], under 0.016 µg/mL.
With `O=C(N[C@H](CO)[C@H](O)c1ccc([N+](=O)[O-])cc1)C(Cl)Cl` [CHLORAMPHENICOL], the MIC is 0.38 µg/mL (≈ 1.18 µM) with Haemophilus influenzae [1]; 0.38 µg/mL (≈ 1.18 µM) in the assay with Haemophilus influenzae [2]; 0.25 µg/mL (≈ 0.774 µM) with Haemophilus influenzae [3]; 0.5 µg/mL (≈ 1.55 µM) against Haemophilus influenzae [4]; 0.38 µg/mL (≈ 1.18 µM) against Haemophilus influenzae [6]; 0.38 µg/mL (≈ 1.18 µM) in the assay on Haemophilus influenzae [7].
With `C[C@@H](O)[C@H]1C(=O)N2C(C(=O)O)=C(SCCNC=N)C[C@H]12` [IMIPENEM ANHYDROUS], the outcome in the assay with Haemophilus influenzae [9], in the assay with Haemophilus influenzae [14], in the assay with Haemophilus influenzae [15] and in the assay on Haemophilus influenzae [17] was Active. Further, the result in the assay with Haemophilus influenzae [10] and with Haemophilus influenzae [13] was inactive. Besides, the MIC was 1.5 µg/mL (≈ 5.01 µM) against Haemophilus influenzae [1]; at least 32 µg/mL with Haemophilus influenzae [2]; 0.5 µg/mL (≈ 1.67 µM) against Haemophilus influenzae [3]; at least 32 µg/mL against Haemophilus influenzae [4]; 2 µg/mL (≈ 6.68 µM) against Haemophilus influenzae [11]; 1 µg/mL (≈ 3.34 µM) in the assay with Haemophilus influenzae [12]. The MIC against Haemophilus influenzae [16] came out at 1.5 µg/mL (≈ 5.01 µM); in the assay with Haemophilus influenzae [5] it was 4 µg/mL (≈ 13.4 µM); in the assay on Haemophilus influenzae [6] it was 0.5 µg/mL (≈ 1.67 µM); with Haemophilus influenzae [7], 0.25 µg/mL (≈ 0.835 µM); in the assay with Haemophilus influenzae [8] it was 0.38 µg/mL (≈ 1.27 µM).
